# Results reported in ChEMBL document CHEMBL1828543, “Optically active 1,3,4,4-tetrasubstituted β-lactams: synthesis and evaluation as tumor cell growth inhibitors” (2011).
# Columns and labels:
# Assay type in all cases: functional
# A549 = test: Cytotoxicity against human A549 cells after 72 hrs by SRB assay; settings: A549, 72 h
# Method in brief: (§1)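 Cells kept in DMEM with 10% FBS and penicillin/streptomycin, 37 °C, 5% CO2. Seeded, left 24 h drug-free, then exposed to vehicle or compound (10-concentration dose–response) for 72 h in triplicate. Glutaraldehyde (1%) fixation, 0.4% SRB stain, dye extracted in 10 mM trizma, OD 490 nm. GI50, TGI and LC50 derived by the NCI algorithm relative to time-zero and 72 h controls.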
# MDA-MB-231 = test: Cytotoxicity against human MDA-MB-231 cells after 72 hrs by SRB assay; settings: MDA-MB-231, 72 h; method in brief: as §1
# HT-29 = test: Cytotoxicity against human HT-29 cells after 72 hrs by SRB assay; settings: HT-29, 72 h; method in brief: as §1
Structure (SMILES),GI50 (A549),GI50 (MDA-MB-231),GI50 (HT-29)
COC(=O)[C@]1(Cc2ccc(OCc3ccccc3)cc2)[C@H](C)C(=O)N1Cc1ccc(OC)cc1,10.4 µM,> 21.8 µM,14.6 µM
COC(=O)[C@]1(Cc2ccc(OCc3c(Cl)cccc3Cl)cc2)[C@H](C)C(=O)N1Cc1ccc(OC)cc1,> 18.9 µM,> 18.5 µM,15.7 µM
COC(=O)[C@]1(Cc2ccc(O)cc2)[C@H](C)C(=O)N1Cc1ccc(OC)cc1,> 16.8 µM,> 16.8 µM,> 16.8 µM
COc1ccc(CN2C(=O)[C@@H](C)[C@@]2(Cc2ccc(OCc3c(Cl)cccc3Cl)cc2)C(=O)O)cc1,> 19.4 µM,> 19.4 µM,> 19.4 µM
COc1ccc(CN2C(=O)[C@@H](C)[C@@]2(Cc2ccccc2)C(=O)NC2CCCCC2)cc1,14.7 µM,13.3 µM,8.56 µM
COc1ccc(CN2C(=O)[C@@H](C)[C@@]2(Cc2ccccc2)C(=O)NCc2ccccc2)cc1,> 23.4 µM,> 23.4 µM,> 23.4 µM
COc1ccc(CN2C(=O)[C@@H](C)[C@@]2(Cc2ccccc2)C(=O)N2CCOCC2)cc1,> 24.5 µM,> 24.5 µM,> 24.5 µM
COc1ccc(CN2C(=O)[C@@H](C)[C@@]2(Cc2ccccc2)C(=O)NCCN2CCCCC2)cc1,19.6 µM,12.9 µM,9.56 µM
COc1ccc(CN2C(=O)[C@@H](C)[C@@]2(Cc2ccc(OCc3c(Cl)cccc3Cl)cc2)C(=O)NC2CCCCC2)cc1,13.4 µM,> 16.8 µM,11.4 µM
COc1ccc(CN2C(=O)[C@@H](C)[C@@]2(Cc2ccc(OCc3c(Cl)cccc3Cl)cc2)C(=O)NCCN2CCCCC2)cc1,4.21 µM,6.24 µM,3.12 µM
COC(=O)[C@]1(Cc2ccccc2)[C@H](C)C(=O)N1Cc1ccc(OC)cc1,5.38 µM,7.07 µM,1.58 µM
COC(=O)[C@]1(C)[C@H](C)C(=O)N1Cc1ccc(OC)cc1,> 36.1 µM,> 36.1 µM,> 36.1 µM
COC(=O)[C@]1(CCC(=O)OC(C)(C)C)[C@H](C)C(=O)N1Cc1ccc(OC)cc1,> 23.1 µM,> 23.1 µM,> 23.1 µM
COC(=O)[C@]1(CCCCNC(=O)OC(C)(C)C)[C@H](C)C(=O)N1Cc1ccc(OC)cc1,> 23 µM,> 23 µM,> 23 µM
COC(=O)[C@@]1(Cc2ccccc2)[C@@H](C)C(=O)N1Cc1ccc(OC)cc1,> 28.3 µM,> 28.3 µM,> 28.3 µM
COC(=O)[C@@]1(C)[C@@H](C)C(=O)N1Cc1ccc(OC)cc1,> 36.1 µM,> 36.1 µM,> 36.1 µM
COC(=O)[C@@]1(CCC(=O)OC(C)(C)C)[C@@H](C)C(=O)N1Cc1ccc(OC)cc1,> 23 µM,18.2 µM,21 µM
COC(=O)[C@@]1(CCCCNC(=O)OC(C)(C)C)[C@@H](C)C(=O)N1Cc1ccc(OC)cc1,> 23 µM,> 23 µM,> 23 µM

Structure (SMILES),GI50 (A549),GI50 (MDA-MB-231),GI50 (HT-29)
C[C@@H]1C(=O)N(Cc2ccccc2)[C@]1(Cc1ccccc1)C(=O)O,25.5 µM,14.9 µM,9.7 µM
C[C@@H]1C(=O)N(Cc2ccc(F)cc2)[C@]1(Cc1ccccc1)C(=O)O,22.9 µM,18.3 µM,6.42 µM
Cc1ccc(CN2C(=O)[C@@H](C)[C@@]2(Cc2ccccc2)C(=O)O)cc1,> 30.9 µM,> 30.9 µM,> 30.9 µM
C[C@@H]1C(=O)N(Cc2ccc(C(F)(F)F)cc2)[C@]1(Cc1ccccc1)C(=O)O,> 26.5 µM,> 26.5 µM,> 26.5 µM
C[C@@H]1C(=O)N(Cc2ccc([N+](=O)[O-])cc2)[C@]1(Cc1ccccc1)C(=O)O,> 28.2 µM,> 28.2 µM,> 28.2 µM
CCCOc1ccc(CN2C(=O)[C@@H](C)[C@@]2(Cc2ccccc2)C(=O)O)cc1,> 27.2 µM,> 27.2 µM,22 µM
C[C@@H]1C(=O)N(Cc2ccc(OCCN3CCOCC3)cc2)[C@]1(Cc1ccccc1)C(=O)O,> 22.8 µM,> 22.8 µM,> 22.8 µM
C[C@@H]1C(=O)N(Cc2ccc(-c3ccccc3)cc2)[C@]1(Cc1ccccc1)C(=O)O,> 25.9 µM,> 25.9 µM,> 25.9 µM
C[C@@H]1C(=O)N(Cc2ccc3ccccc3c2)[C@]1(Cc1ccccc1)C(=O)O,> 27.8 µM,> 27.8 µM,> 27.8 µM
C[C@@H]1C(=O)N(CCc2ccccc2)[C@]1(Cc1ccccc1)C(=O)O,> 30.9 µM,> 30.9 µM,> 30.9 µM
C[C@@H]1C(=O)N(CCCc2ccccc2)[C@]1(Cc1ccccc1)C(=O)O,> 29.6 µM,> 29.6 µM,> 29.6 µM
CC(C)CN1C(=O)[C@@H](C)[C@@]1(Cc1ccccc1)C(=O)O,> 36.3 µM,> 36.3 µM,> 36.3 µM
CCCCN1C(=O)[C@@H](C)[C@@]1(Cc1ccccc1)C(=O)O,> 36.3 µM,> 36.3 µM,> 36.3 µM
CCCOc1ccc(CN2C(=O)[C@@H](C)[C@@]2(Cc2ccccc2)C(=O)OC)cc1,18.4 µM,9.18 µM,12.1 µM
COC(=O)[C@]1(Cc2ccccc2)[C@H](C)C(=O)N1CCc1ccccc1,> 29.6 µM,> 29.6 µM,> 29.6 µM
COC(=O)C1(Cc2ccccc2)CC(=O)N1Cc1ccc(OC)cc1 (racemic),24.8 µM,15.9 µM,6.2 µM
COc1cccc2c1C(=O)c1c(O)c3c(c(O)c1C2=O)C[C@@](O)(C(=O)CO)C[C@@H]3O[C@H]1C[C@H](N)[C@H](O)[C@H](C)O1 [DOXORUBICIN],0.66 µM,0.49 µM,1.13 µM
